We go through four compounds from ChEMBL document CHEMBL1129379, “Heterocyclic ureas: inhibitors of acyl-CoA:cholesterol O-acyltransferase as hypocholesterolemic agents” (J Med Chem, 1996).

pIC50: −log10 of the molar value.

Data set [1] relates to Rattus norvegicus. As to the kind of experiment: Percent change in plasma TC in the chronic C-fed rat model of pre-established hypercholesterolemia. dose at 30 mg/kg. Format: functional. The method, boiled down:
(§1)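 Chronic rat model of pre-established hypercholesterolemia: 1 week on high-cholesterol diet, then compound dosed orally once daily for 1 week. Plasma total cholesterol, HDL-C and non-HDL-C expressed as percent change versus control; p < 0.05 flagged.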

The target of data set [2] is T1, Sterol O-acyltransferase 1 (Rattus norvegicus) (UniProt O70536).
T1 sequence (whole entry): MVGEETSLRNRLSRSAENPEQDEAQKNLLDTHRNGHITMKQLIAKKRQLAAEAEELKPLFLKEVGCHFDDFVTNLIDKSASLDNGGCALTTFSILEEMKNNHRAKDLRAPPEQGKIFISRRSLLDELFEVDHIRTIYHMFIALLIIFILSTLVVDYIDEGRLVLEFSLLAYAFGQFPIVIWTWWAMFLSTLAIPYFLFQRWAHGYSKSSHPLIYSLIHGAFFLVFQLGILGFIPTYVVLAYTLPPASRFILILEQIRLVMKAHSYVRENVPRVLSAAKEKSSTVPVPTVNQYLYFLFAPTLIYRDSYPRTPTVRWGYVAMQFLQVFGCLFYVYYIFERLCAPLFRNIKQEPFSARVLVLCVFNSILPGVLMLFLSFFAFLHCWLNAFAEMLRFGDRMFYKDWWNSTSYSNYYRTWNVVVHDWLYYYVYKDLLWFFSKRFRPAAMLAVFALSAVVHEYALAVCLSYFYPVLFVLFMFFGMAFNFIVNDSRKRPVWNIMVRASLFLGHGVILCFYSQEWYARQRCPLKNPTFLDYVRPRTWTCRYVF
As to the kind of experiment: Percent change in plasma total cholesterol in an acute cholesterol-fed rat model of hypercholesterolemia, dose at 3 mg/kg. Format: functional, organism-based. Further details: dose 3 mg/kg.

The target in data set [3] is T1, Sterol O-acyltransferase 1 (Rattus norvegicus). Nature of the data set: Percent change in plasma total cholesterol in an acute cholesterol-fed rat model of hypercholesterolemia, dose at 30 mg/kg. The class given is functional, organism-based. Further details: dose 30 mg/kg.
A further data set addresses O-acyltransferase (Oryctolagus cuniculus, UniProt G1SFD9). Nature of the data set: Acyl coenzyme A:cholesterol acyltransferase 1 inhibition in vitro measured in rabbit intestinal microsomes. Further details: species or system Intestine.
Data set [4] concerns Rattus norvegicus. Nature of the data set: Percent change in non-HDL-C, dose at 30 mg/kg. The class given is functional. In short, it runs like this:
as §1

Data set [5] deals with Rattus norvegicus. Nature of the data set: Percent change in HDL-C,dose at 30 mg/kg. Format: functional. In short, it runs like this:
as §1

For data set [6], the system named is Rattus norvegicus. As to the kind of experiment: Percent change in HDL-Cdose at 30 mg/kg. The class given is functional. In short, it runs like this: as §1
Data set [7] concerns Rattus norvegicus. Nature of the data set: Percent change in non-HDL-C Dose at 30 mg/kg. Format: functional. In short, it runs like this:
as §1

Data set [8] deals with T1, Sterol O-acyltransferase 1 (Rattus norvegicus). As to the kind of experiment: (§2) Percent change in plasma TC in the chronic C-fed rat model of pre-established hypercholesterolemia. Dose at 30 mg/kg. The class given is functional, organism-based. More on the design: dose 30 mg/kg. In short, it runs like this:
as §1

The test system of data set [9] is Rattus norvegicus. As to the kind of experiment: Percent change in HDL-CDose at 30 mg/kg. The class given is functional. The method, boiled down:
as §1

Data set [10] concerns Rattus norvegicus. Nature of the data set: Percent change in HDL-CDose at 10 mg/kg. Format: functional. The method, boiled down:
as §1

The subject of data set [11] is Rattus norvegicus. Nature of the data set: Percent change in HDL-CDose at 3 mg/kg. Format: functional. The method, boiled down: as §1
The test system of data set [12] is Rattus norvegicus. As to the kind of experiment: Percent change in plasma TC in the chronic C-fed rat model of pre-established hypercholesterolemia. Dose at 3 mg/kg. Format: functional. In short, it runs like this:
as §1

Data set [13] concerns Canis familiaris. Nature of the data set: Percent change in plasma cholesterol in dog at 3 mg/kg. Format: functional, Canis lupus familiaris. The method, boiled down: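 Cholesterol-fed female Beagle dogs given bulk drug in capsules before meals, daily for 1 week, at 3 mg/kg po. Plasma total cholesterol compared before and after treatment as percent change; paired two-tailed t-test, n = 6.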

Data set [14] deals with Rattus norvegicus. As to the kind of experiment: Percent change in plasma TC in the chronic C-fed rat model of pre-established hypercholesterolemia. Dose at 10 mg/kg. The class given is functional. The method, boiled down:
as §1

Data set [15] relates to Rattus norvegicus. Nature of the data set: Percent change in non-HDL-C Dose at 3 mg/kg. The class given is functional. In short, it runs like this:
as §1

Data set [16] relates to Rattus norvegicus. Nature of the data set: Percent change in non-HDL-C Dose at 10 mg/kg. Format: functional. The method, boiled down: as §1
For data set [17], the system named is Rattus norvegicus. As to the kind of experiment: Percent change in non-HDL-C,Dose at 3 mg/kg. The class given is functional. In short, it runs like this:
as §1

The subject of data set [18] is Rattus norvegicus. As to the kind of experiment: Percent change in non-HDL-C,dose at 30 mg/kg. The class given is functional. In short, it runs like this:
as §1

The test system of data set [19] is Rattus norvegicus. The description is as §2. The class given is functional. In short, it runs like this:
as §1

Data set [20] deals with Rattus norvegicus. Nature of the data set: Percent change in non-HDL-C,Dose at 10 mg/kg. The class given is functional. The method, boiled down: as §1
Data set [21] relates to Canis familiaris. As to the kind of experiment: mean blood drug concentration in dog, compound Dose at 3 mg/kg. The class given is ADME, organism-based, Canis lupus familiaris. Further details: dose 3 mg/kg. The note with it: in vivo. In short, it runs like this:
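Cholesterol-fed Beagle dogs dosed at 3 mg/kg. Plasma drug measured by HPLC on a C8 column, acetonitrile/water 4:1 eluent, detection at 190 nm, with a related analog as internal standard. Quantitation limit 40 ng/mL; mean of 6 animals.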

Data set [22] deals with Rattus norvegicus. As to the kind of experiment: Percent change in HDL-C,Dose at 3 mg/kg. Format: functional. The method, boiled down:
as §1

Data set [23] relates to Rattus norvegicus. Nature of the data set: Percent change in HDL-C,Dose at 10 mg/kg. Format: functional. In short, it runs like this:
as §1

In the case of `CCCCCCCCCCCCCc1cc(NC(=O)Nc2c(C(C)C)cccc2C(C)C)no1`, the results for the “Delta TC” value (in the data set with Rattus norvegicus [1]; in [2]; in [3]) were -40%, -59% and -62%, respectively. On O-acyltransferase, this compound gave a pIC50 of 7.85. For the same compound, the Non-HDL-C in the data set with Rattus norvegicus [4] is given as -45%. In addition, in the data set on Rattus norvegicus [5], the “Delta HDL-C” value is on record as 33%.
In the case of `CCCCCCCCCCc1cc(NC(=O)Nc2c(C(C)C)cccc2C(C)C)on1`, the “Delta HDL-C” value with Rattus norvegicus [6] is recorded as -6%. Further, the Non-HDL-C in the data set on Rattus norvegicus [7] is -14%. The entries for the “Delta TC” value (in the data set with Rattus norvegicus [1]; in [2]; in data set [3]) were -13%, -61% and -69%, respectively. In addition, at O-acyltransferase, the pIC50 is 7.54.
Take `CCCCCCCCCCCCCCN1NN=C(NC(=O)Nc2c(C(C)C)cccc2C(C)C)N1`: the Non-HDL-C was -68% in the data set with Rattus norvegicus [7], -48% in the data set on Rattus norvegicus [15] and -61% with Rattus norvegicus [16]. Also, the Delta TC in data set [8] was -61%; in data set [2] it was -56%; in the data set with Rattus norvegicus [12], -43%; in data set [3] it was -65%; with Rattus norvegicus [14], -53%. In addition, the “Delta HDL-C” value in the data set on Rattus norvegicus [9] was determined as 93%; with Rattus norvegicus [10], 87%; in the data set with Rattus norvegicus [11], 47%. In addition, the pIC50 against O-acyltransferase is 7.92. For the same compound, the Delta plasma cholesterol with Canis familiaris [13] is reported as -22%.
Consider `CCCCCCCCCCCCN1NN=C(NC(=O)Nc2c(C(C)C)cccc2C(C)C)N1`, for which the Non-HDL-C is recorded as -47% with Rattus norvegicus [17], -78% in the data set with Rattus norvegicus [18] and -72% in the data set on Rattus norvegicus [20]. For the same compound, the “Delta TC” value with Rattus norvegicus [19] was -69%; in [2], -61%; in the data set on Rattus norvegicus [12], -43%; in data set [3] it was -67%; in the data set with Rattus norvegicus [14], -64%. Moreover, in the data set on Canis familiaris [21], the Plasma level is 29.3 ng/mL. The “Delta HDL-C” value was determined as 20% in the data set with Rattus norvegicus [22], 93% in the data set on Rattus norvegicus [5] and 87% in the data set with Rattus norvegicus [23]. This compound gave a pIC50 on O-acyltransferase of 7.85. Besides, in the data set on Canis familiaris [13], the Delta plasma cholesterol was -39%.

Usually pIC50 stands for the negative decadic logarithm of the IC50, by convention in mol/L.
